pIC50: −log10 of the molar value. Calls of active or inactive are those of the source. The calls are words filed in the database; no cut-off is given here.
Legend:
[1] = biological target: T1, Polyunsaturated fatty acid 5-lipoxygenase (Homo sapiens) (UniProt P09917); experiment: Inhibition of recombinant human 5-LO binding to FLAP expressed in HEK293 cells at 10 uM after 1 hr by DAPI staining-based immunofluorescence microscopic analysis; assay type: cell-based
T1 sequence (whole entry): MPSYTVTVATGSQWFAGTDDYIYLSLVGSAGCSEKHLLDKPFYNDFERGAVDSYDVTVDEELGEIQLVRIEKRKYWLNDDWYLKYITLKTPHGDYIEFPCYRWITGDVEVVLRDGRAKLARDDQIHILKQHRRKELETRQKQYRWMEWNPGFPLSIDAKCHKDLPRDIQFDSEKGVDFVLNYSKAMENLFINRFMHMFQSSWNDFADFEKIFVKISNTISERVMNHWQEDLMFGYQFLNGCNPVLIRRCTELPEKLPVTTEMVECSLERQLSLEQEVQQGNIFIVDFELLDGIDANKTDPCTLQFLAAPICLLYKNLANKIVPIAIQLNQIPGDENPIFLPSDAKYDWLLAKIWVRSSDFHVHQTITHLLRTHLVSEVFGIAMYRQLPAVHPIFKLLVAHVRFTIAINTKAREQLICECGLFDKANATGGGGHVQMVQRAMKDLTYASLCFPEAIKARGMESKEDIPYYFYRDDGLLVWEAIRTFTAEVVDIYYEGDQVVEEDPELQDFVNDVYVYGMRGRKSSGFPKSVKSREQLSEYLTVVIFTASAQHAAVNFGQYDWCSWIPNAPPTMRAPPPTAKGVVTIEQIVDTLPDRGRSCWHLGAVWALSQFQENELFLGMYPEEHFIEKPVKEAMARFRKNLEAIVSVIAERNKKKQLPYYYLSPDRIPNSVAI
How it was run: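 HEK293 cells stably expressing 5-LO/FLAP, treated with 10 µM compound for 10 min and then 2.5 µM A23187 for 20 min at 37 °C, fixed, and probed with anti-5-LO/anti-FLAP primaries. This was followed by oligonucleotide-linked secondaries (1 h, 37 °C), ligation, rolling-circle amplification and DAPI nuclear stain. Proximity ligation signals counted microscopically in 100 cells from three experiments.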

Prostaglandin E synthase = biological target: T2, Prostaglandin E synthase (Homo sapiens, UniProt O14684); experiment: Inhibition of mPGES-1 isolated from microsomes of interleukin-1 beta-stimulated human A549 cells using PGH2 as substrate preincubated for 15 mins followed by substrate addition measured after 1 min by RP-HPLC analysis
T2 sequence (O14684 whole entry): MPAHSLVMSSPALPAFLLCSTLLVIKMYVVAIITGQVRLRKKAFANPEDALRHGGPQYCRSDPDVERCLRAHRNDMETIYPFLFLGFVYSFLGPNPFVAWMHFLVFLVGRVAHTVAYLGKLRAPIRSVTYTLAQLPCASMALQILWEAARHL
How it was run: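 Microsomes from A549 cells treated with IL-1β (1 ng/ml, 72 h), diluted in 0.1 M potassium phosphate pH 7.4 with 2.5 mM glutathione. Pre-incubated 15 min with compound or DMSO, then 20 µM PGH2 (final) for 1 min at 4 °C. IC50 from 4-5 concentrations.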

[2] = biological target: T3, Polyunsaturated fatty acid lipoxygenase ALOX15 (Homo sapiens) (UniProt P16050); experiment: Modulation of 15-LO-mediated 15-HETE level in human M2 macrophages derived from IL4-polarized human monocyte derived macrophages at 3 uM preincubated for 15 mins followed by Escherichia coli (O6:K2:H1) challenge for 90 mins by LC-MS/MS analysis
T3 sequence (whole entry): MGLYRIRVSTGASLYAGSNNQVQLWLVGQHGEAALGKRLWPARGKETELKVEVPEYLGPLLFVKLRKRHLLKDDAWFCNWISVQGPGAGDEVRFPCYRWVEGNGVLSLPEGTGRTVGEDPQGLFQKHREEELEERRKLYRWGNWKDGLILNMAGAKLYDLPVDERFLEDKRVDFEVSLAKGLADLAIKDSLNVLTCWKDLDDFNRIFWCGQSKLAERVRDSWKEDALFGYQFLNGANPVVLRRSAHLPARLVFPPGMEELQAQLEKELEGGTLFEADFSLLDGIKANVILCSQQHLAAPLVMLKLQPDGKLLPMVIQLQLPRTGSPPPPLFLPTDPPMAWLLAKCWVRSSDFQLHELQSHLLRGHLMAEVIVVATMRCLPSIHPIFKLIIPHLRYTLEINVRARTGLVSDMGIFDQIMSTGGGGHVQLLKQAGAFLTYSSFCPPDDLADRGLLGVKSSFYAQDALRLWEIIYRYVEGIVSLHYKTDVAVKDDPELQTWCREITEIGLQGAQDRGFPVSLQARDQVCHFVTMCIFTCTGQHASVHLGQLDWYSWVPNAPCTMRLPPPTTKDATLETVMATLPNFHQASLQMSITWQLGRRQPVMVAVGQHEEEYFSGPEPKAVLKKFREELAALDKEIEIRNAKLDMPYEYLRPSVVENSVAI
How it was run: (§1)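 Monocytes differentiated 6 days with M-CSF (20 ng/ml), then polarized 48 h with IL-4 20 ng/ml (M2). Cells (2 × 10^6) in PBS/1 mM CaCl2 pre-incubated 15 min at 37 °C with 3 µM compound or 0.1% DMSO, then challenged with E. coli O6:K2:H1 (1:50) for 90 min. Lipid mediators extracted by SPE with deuterated internal standards and quantified by UPLC-MS/MS as % of vehicle.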

[3] = biological target: T3, Polyunsaturated fatty acid lipoxygenase ALOX15 (Homo sapiens); experiment: Modulation of 15-LO-mediated 7-HDHA level in human M2 macrophages derived from IL4-polarized human monocyte derived macrophages at 3 uM preincubated for 15 mins followed by Escherichia coli (O6:K2:H1) challenge for 90 mins by LC-MS/MS analysis; how it was run: as §1
[4] = biological target: T3, Polyunsaturated fatty acid lipoxygenase ALOX15 (Homo sapiens); experiment: Modulation of 15-LO-mediated 15-HEPE level in human M2 macrophages derived from IL4-polarized human monocyte derived macrophages at 3 uM preincubated for 15 mins followed by Escherichia coli (O6:K2:H1) challenge for 90 mins by LC-MS/MS analysis; how it was run: as §1
Leukotriene C4 synthase = biological target: T4, Leukotriene C4 synthase (Homo sapiens, UniProt Q16873); experiment: Inhibition of LTC4 synthase (unknown origin)
T4 sequence (Q16873 whole entry): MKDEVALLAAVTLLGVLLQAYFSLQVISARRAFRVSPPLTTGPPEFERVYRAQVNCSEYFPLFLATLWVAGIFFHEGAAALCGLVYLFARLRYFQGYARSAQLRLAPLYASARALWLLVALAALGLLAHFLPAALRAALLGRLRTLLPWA

Homo sapiens [5] = organism: Homo sapiens; experiment: Modulation of LO-mediated RvE3 level in human M2 macrophages derived from IL4-polarized human monocyte derived macrophages at 3 uM preincubated for 15 mins followed by Escherichia coli (O6:K2:H1) challenge for 90 mins by LC-MS/MS analysis; how it was run: as §1
Homo sapiens [6] = organism: Homo sapiens; experiment: Modulation of LO-mediated PDX level in human M2 macrophages derived from IL4-polarized human monocyte derived macrophages at 3 uM preincubated for 15 mins followed by Escherichia coli (O6:K2:H1) challenge for 90 mins by LC-MS/MS analysis; how it was run: as §1
Cyclooxygenase = Cyclooxygenase (Homo sapiens, UniProt P35354+P23219); experiment: Modulation of COX1/2-mediated 11-HEPE level in human M2 macrophages derived from IL4-polarized human monocyte derived macrophages at 3 uM preincubated for 15 mins followed by Escherichia coli (O6:K2:H1) challenge for 90 mins by LC-MS/MS analysis; assay type: ADME; conditions: 1.5 h; how it was run: as §1

- inhibition [1]: Active
- pIC50 (Prostaglandin E synthase): 6.15
- Activity [2]: 135%
- Activity [3]: 107%
- Activity [4]: 125%
- pIC50 (Leukotriene C4 synthase): 5.74
- Activity (Homo sapiens [5]): 121%
- Activity (Homo sapiens [6]): 125%
- Activity (Cyclooxygenase): 107%
SMILES: O=C(O)c1ccc(N(Cc2cccc(OCc3ccccc3)c2)S(=O)(=O)c2ccc(-c3ccccc3)cc2)cc1

Reference: ChEMBL document CHEMBL4270576, “Discovery of a benzenesulfonamide-based dual inhibitor of microsomal prostaglandin E2 synthase-1 and 5-lipoxygenase that favorably modulates lipid mediator biosynthesis in inflammation” (Eur J Med Chem, 2018)
